# Results from different studies.
# Lines come from different studies, so protocols differ.
# AKR1C2: Aldo-keto reductase family 1 member C2 (AKR1C2, Homo sapiens, UniProt P52895)
# Neuronal acetylcholine receptor; alpha3/beta2: Neuronal acetylcholine receptor; alpha3/beta2 (Rattus norvegicus, UniProt P04757+P12390)
SMILES,target,observed,mode,method,setting,IC50 [µM]
O=C(O)C(F)(OC(F)(F)C(F)(F)C(F)(F)F)C(F)(F)F (centres unmarked),AKR1C2,enzyme activity,inhibitor,fluorescence,,13.8
COc1ccc2[nH]c3c(c2c1)CCN(C)CC3,Neuronal acetylcholine receptor; alpha3/beta2,ion current,antagonist,two-electrode voltage clamp,oocytes,28.3
COC(=O)c1cc(N(C)C(=O)c2ccn3ncc(-c4ccc(C(=O)O)cc4)c3c2)ccc1Cl,"Vascular endothelial growth factor receptor 1 (FLT1, Homo sapiens, UniProt P17948)",enzyme activity,inhibitor,,,> 30
CC[C@H](C)[C@H](NC(C)=O)C(=O)N[C@@H](CCC(=O)O)C(=O)N[C@H](C(=O)N[C@H](C=O)CC(=O)O)[C@@H](C)O,"Caspase-4 (Casp4, Mus musculus, UniProt P70343)",enzyme activity,inhibitor,,,0.162
O=C(NC[C@H]1C[C@@H]2CCN1C[C@@H]2CN1C[C@@H]2C[C@H](C1)c1cccc(=O)n1C2)c1ccc2c(c1)OCO2,"Atypical kinase COQ8A, mitochondrial (COQ8A, Homo sapiens, UniProt Q8NI60)",ligand displacement,,TR-FRET,,13.7
O=C(O)C(F)F,AKR1C2,enzyme activity,inhibitor,fluorescence,,> 50
COc1ccc2c3c([nH]c2c1)CCN(C)CC3,Neuronal acetylcholine receptor; alpha3/beta2,ion current,antagonist,two-electrode voltage clamp,oocytes,27.6
CNC(=O)c1ccc(-c2cnn3ccc(C(=O)N(C)c4ccc(Cl)c(C(=O)OC)c4)cc23)cc1,"Serine/threonine-protein kinase Nek11 (NEK11, Homo sapiens, UniProt Q8NG66)",enzyme activity,inhibitor,,,> 30
